Experimental data reported in PMC6471013 (Chemistry (Weinheim an Der Bergstrasse, Germany), 2018).
Read-outs that look alike come from different tables or passages of the source.

Key:
[1] = test system: αvβ3‐expressing human renal cell carcinoma 786‐O cells; assay: Cell antiproliferative assay, 96 h, with or without elastase; assay type: cell-based; conditions: 786-0, 96 h
In short: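 786‐O renal carcinoma cells (αvβ3-positive) exposed to test compound for 96 h, with or without 50 nm elastase from human leukocytes. IC50 taken as the concentration giving 50 % inhibition of cell viability. Samples run in triplicate.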

[2] = molecular target: Recombinant human integrin αvβ3 receptor (Homo sapiens, UniProt P05106+P06756); assay type: binding; conditions: competition with biotinylated vitronectin for the isolated αvβ3 receptor
Sequence of Recombinant human integrin αvβ3 receptor (P06756 31-992 limits assumed): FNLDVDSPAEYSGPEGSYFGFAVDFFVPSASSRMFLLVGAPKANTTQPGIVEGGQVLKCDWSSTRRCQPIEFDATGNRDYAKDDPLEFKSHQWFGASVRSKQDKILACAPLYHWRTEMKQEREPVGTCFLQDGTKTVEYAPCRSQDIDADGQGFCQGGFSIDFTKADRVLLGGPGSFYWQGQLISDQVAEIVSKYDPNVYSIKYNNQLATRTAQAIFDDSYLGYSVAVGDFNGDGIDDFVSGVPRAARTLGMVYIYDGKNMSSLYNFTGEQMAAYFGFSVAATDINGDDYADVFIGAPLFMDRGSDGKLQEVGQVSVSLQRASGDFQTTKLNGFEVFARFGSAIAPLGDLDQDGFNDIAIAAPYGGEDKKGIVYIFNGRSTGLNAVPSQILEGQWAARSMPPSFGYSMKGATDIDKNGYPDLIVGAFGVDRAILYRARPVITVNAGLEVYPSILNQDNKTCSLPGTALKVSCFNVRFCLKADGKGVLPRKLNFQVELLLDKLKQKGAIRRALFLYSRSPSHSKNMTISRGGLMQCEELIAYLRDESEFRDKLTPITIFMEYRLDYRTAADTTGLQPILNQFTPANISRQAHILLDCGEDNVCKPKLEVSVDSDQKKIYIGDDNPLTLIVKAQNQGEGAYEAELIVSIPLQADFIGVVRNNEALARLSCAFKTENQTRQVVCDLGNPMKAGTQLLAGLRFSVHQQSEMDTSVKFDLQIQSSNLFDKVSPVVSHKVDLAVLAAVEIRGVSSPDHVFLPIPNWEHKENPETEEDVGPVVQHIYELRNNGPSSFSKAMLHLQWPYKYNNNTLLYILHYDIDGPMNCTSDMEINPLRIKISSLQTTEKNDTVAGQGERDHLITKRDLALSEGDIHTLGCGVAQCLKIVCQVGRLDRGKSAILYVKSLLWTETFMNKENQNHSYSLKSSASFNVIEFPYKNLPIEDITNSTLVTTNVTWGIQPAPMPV
Sequence of Recombinant human integrin αvβ3 receptor (P05106 27-718 limits assumed): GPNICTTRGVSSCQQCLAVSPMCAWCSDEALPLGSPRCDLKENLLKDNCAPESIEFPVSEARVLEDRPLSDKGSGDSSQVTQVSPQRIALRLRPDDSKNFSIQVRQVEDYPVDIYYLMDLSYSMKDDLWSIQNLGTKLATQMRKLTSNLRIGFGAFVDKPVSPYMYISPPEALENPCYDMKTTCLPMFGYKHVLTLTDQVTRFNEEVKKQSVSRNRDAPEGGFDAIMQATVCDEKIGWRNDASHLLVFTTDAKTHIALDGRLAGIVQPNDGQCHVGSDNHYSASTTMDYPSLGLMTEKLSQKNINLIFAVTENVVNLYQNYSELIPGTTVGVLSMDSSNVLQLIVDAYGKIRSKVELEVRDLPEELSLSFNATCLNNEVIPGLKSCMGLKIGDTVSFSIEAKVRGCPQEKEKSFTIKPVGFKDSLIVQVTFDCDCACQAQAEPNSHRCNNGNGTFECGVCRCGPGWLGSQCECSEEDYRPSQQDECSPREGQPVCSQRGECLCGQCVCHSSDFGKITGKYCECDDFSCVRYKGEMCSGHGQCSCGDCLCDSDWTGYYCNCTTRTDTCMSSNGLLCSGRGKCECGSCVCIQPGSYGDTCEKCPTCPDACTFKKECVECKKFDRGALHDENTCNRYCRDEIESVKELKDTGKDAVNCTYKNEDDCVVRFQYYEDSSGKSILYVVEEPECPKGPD
In short: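 Test compound competes with biotinylated vitronectin for binding to the αvβ3 receptor. IC50 is the concentration giving 50 % inhibition of vitronectin binding, estimated by curve fitting. Values are mean ± SD of duplicate determinations.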

| Structure (SMILES) | IC50 ([1]; read-out: IC50, added elastase NO) | IC50 ([1]; read-out: IC50, added elastase YES) | αvβ3 integrin binding IC50, in words [2] |
| --- | --- | --- | --- |
| CC(=O)O[C@H]1C(=O)[C@@]2(C)[C@H]([C@H](OC(=O)c3ccccc3)[C@]3(O)C[C@H](OC(=O)[C@H](O)[C@@H](NC(=O)c4ccccc4)c4ccccc4)C(C)=C1C3(C)C)[C@]1(OC(C)=O)CO[C@@H]1C[C@@H]2O [compound 12, Paclitaxel] | 0.0358 ± 0.0167 µM | 0.0295 ± 0.0076 µM | – |
| N=C(N)NCCC[C@@H]1NC(=O)C[C@@H]2NC(=O)[C@@H](CNC(=O)[C@H](CC(=O)O)NC(=O)CCNC1=O)N(Cc1ccccc1)C2=O [compound 3, cyclo(DKP‐RβAD)] | – | – | micromolar |
| CN1C(=CC=CC=CC2=[N+](CCCCCC(=O)NCc3ccc(CN4C(=O)[C@@H]5CC(=O)N[C@@H](CCCNC(=N)N)C(=O)NCC(=O)N[C@@H](CC(=O)O)C(=O)NC[C@@H]4C(=O)N5)cc3)c3ccc(S(=O)(=O)[O-])cc3C2(C)C)C(C)(C)c2cc(S(=O)(=O)O)ccc21 [compound 2, cyclo(DKP‐RGD)‐sCy5] | – | – | low‐nanomolar |
